From ChEMBL document CHEMBL1687827, “Profiling the Aspergillus fumigatus proteome in response to caspofungin” (2011)
The source made the active and inactive calls. No cut-off for these calls is given here.

What was measured:
[1] = test system: Aspergillus fumigatus; test: Induction of change in cytochrome c oxidase polypeptide vib protein level in iTRAQ-118 labelled cell wall fraction of drug-resistant Aspergillus fumigatus EMFR-S678P at 0.12 ug/ml after 24 hrs in YPD medium by MS (MS/MS) analysis relative to control; format: functional, organism-based
In short: (§1)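 Conidia at 1 × 10⁵/ml were grown at 37°C, shaking at 225 rpm, in YPD with or without 0.12 μg/ml caspofungin for 24 or 48 h. The culture filtrate was kept as the secreted fraction. Mycelia were lysed by French press in HEPES/glycerol/EDTA/PMSF/DTT buffer, and the 5,000 × g pellet was washed to give CW/PM. Proteins were reduced, alkylated and trypsin-digested at 37°C overnight, then iTRAQ-labelled and run by 2D LC-MS/MS. Ratios are the median of unique-peptide ratios, median-normalized, versus the no-drug control.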

[2] = test system: Aspergillus fumigatus; test: Induction of change in citrate synthase, eukaryotic protein level in iTRAQ-116 labelled secreted fraction of drug-susceptible Aspergillus fumigatus KU80 delta-akuB at 0.12 ug/ml after 48 hrs in YPD medium by MS (MS/MS) analysis relative to control; format: functional
In short: (§2)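 Conidia at 1 × 10⁵/ml grown shaking at 37°C in YPD with or without 0.12 μg/ml caspofungin; mycelia filtered at 24 or 48 h. Secreted fraction taken from the filtrate; cell wall/plasma membrane pellet recovered after French-press lysis and a 5,000 × g spin. Proteins trypsin-digested and iTRAQ-labelled, drug vs no-drug channels at each time, then 2D LC-MS/MS. Protein ratio is the median of ratios from uniquely assigned peptides after median normalization.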

[3] = test system: Aspergillus fumigatus; test: Induction of change in ribosomal protein L26 protein level in iTRAQ-116 labelled secreted fraction of drug-resistant Aspergillus fumigatus EMFR-S678P at 0.12 ug/ml after 48 hrs in YPD medium by MS (MS/MS) analysis relative to control; format: functional, organism-based; in short: as §1
[4] = test system: Aspergillus fumigatus; test: Induction of change in hypothetical protein locus AFUA_8G07100 level in iTRAQ-116 labelled secreted fraction of drug-susceptible Aspergillus fumigatus KU80 delta-akuB at 0.12 ug/ml after 48 hrs in YPD medium by MS (MS/MS) analysis relative to control; format: functional
In short: (§3)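 Conidia (1 × 10⁵/ml) grown in YPD, 37°C, 225 rpm, ± 0.12 μg/ml caspofungin; filtrate taken as secreted fraction, French-press lysate 5,000 × g pellet as cell wall/plasma membrane. Trypsin digests 8-plex iTRAQ-labelled (drug-free channels as references), pooled, 2D-chromatography, MS/MS. Median-normalized; protein ratio = median of unique-peptide ratios, log2 normalized.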

[5] = test system: Aspergillus fumigatus; test: Induction of change in 14-alpha sterol demethylase Cyp51A protein level in iTRAQ-118 labelled cell wall fraction of drug-resistant Aspergillus fumigatus EMFR-S678P at 0.12 ug/ml after 24 hrs in YPD medium by MS (MS/MS) analysis relative to control; format: functional, organism-based; in short: as §1
[6] = test system: Aspergillus fumigatus; test: Induction of change in transcriptional repressor TupA/RocA, putative protein level in iTRAQ-118 labelled cell wall fraction of drug-susceptible Aspergillus fumigatus KU80 delta-akuB at 0.12 ug/ml after 24 hrs in YPD medium by MS (MS/MS) analysis relative to control; format: functional; in short: as §3
[7] = test system: Aspergillus fumigatus; test: Induction of change in cell wall glucanase (Utr2), putative protein level in iTRAQ-118 labelled cell wall fraction of drug-susceptible Aspergillus fumigatus KU80 delta-akuB at 0.12 ug/ml after 24 hrs in YPD medium by MS (MS/MS) analysis relative to control; format: functional; in short: as §2
[8] = test system: Aspergillus fumigatus; test: Induction of change in allergen Asp F4 protein level in iTRAQ-116 labelled secreted fraction of drug-susceptible Aspergillus fumigatus KU80 delta-akuB at 0.12 ug/ml after 48 hrs in YPD medium by MS (MS/MS) analysis relative to control; format: functional; in short: as §2
[9] = test system: Aspergillus fumigatus; test: Induction of change in citrate synthase, eukaryotic protein level in iTRAQ-116 labelled cell wall fraction of drug-susceptible Aspergillus fumigatus KU80 delta-akuB at 0.12 ug/ml after 48 hrs in YPD medium by MS (MS/MS) analysis relative to control; format: functional; in short: as §2
[10] = test system: Aspergillus fumigatus; test: Induction of change in Plasma membrane H-ATPase Pma1 protein level in iTRAQ114 labelled cell wall fraction of drug-resistant Aspergillus fumigatus EMFR-S678P at 0.12 ug/ml after 24 hrs in YPD medium by MS (MS/MS) analysis relative to control; format: functional; in short: as §1
[11] = test system: Aspergillus fumigatus; test: Antifungal activity against drug-resistant Aspergillus fumigatus EMFR-S678P assessed as change in hyphal morphology by YPD medium; format: functional; details: read-out: MEC
In short: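 CLSI M38-A2 broth microdilution, run in triplicate in RPMI or YPD medium as the line specifies. Caspofungin was dissolved in sterile water. The minimum effective concentration (MEC) was the lowest concentration giving a significant change in hyphal morphology visible to the eye.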

[12] = test system: Aspergillus fumigatus; test: Induction of change in 60S ribosomal protein P0 protein level in iTRAQ114 labelled cell wall fraction of drug-susceptible Aspergillus fumigatus KU80 delta-akuB at 0.12 ug/ml after 24 hrs in YPD medium by MS (MS/MS) analysis relative to control; format: functional; in short: as §2
[13] = test system: Aspergillus fumigatus; test: Induction of change in IgE-binding protein level in iTRAQ-116 labelled secreted fraction of drug-susceptible Aspergillus fumigatus KU80 delta-akuB at 0.12 ug/ml after 48 hrs in YPD medium by MS (MS/MS) analysis relative to control; format: functional; in short: as §2
[14] = test system: Aspergillus fumigatus; test: Induction of change in hypothetical protein locus AFUA_5G14680 level in iTRAQ-116 labelled secreted fraction of drug-susceptible Aspergillus fumigatus KU80 delta-akuB at 0.12 ug/ml after 48 hrs in YPD medium by MS (MS/MS) analysis relative to control; format: functional; in short: as §3
[15] = test system: Aspergillus fumigatus; test: Induction of change in Mitochondrial hypoxia-responsive domain protein level in iTRAQ-116 labelled cell wall fraction of drug-resistant Aspergillus fumigatus EMFR-S678P at 0.12 ug/ml after 24 hrs in YPD medium by MS (MS/MS) analysis relative to control; format: functional, organism-based; in short: as §1
[16] = test system: Aspergillus fumigatus; test: Induction of change in GNAT family acetyltransferase, putative protein level in iTRAQ-118 labelled cell wall fraction of drug-susceptible Aspergillus fumigatus KU80 delta-akuB at 0.12 ug/ml after 24 hrs in YPD medium by MS (MS/MS) analysis relative to control; format: functional; in short: as §2
[17] = test system: Aspergillus fumigatus; test: Induction of change in Ribosomal protein S5 protein level in iTRAQ114 labelled cell wall fraction of drug-resistant Aspergillus fumigatus EMFR-S678P at 0.12 ug/ml after 24 hrs in YPD medium by MS (MS/MS) analysis relative to control; format: functional, organism-based; in short: as §1
[18] = test system: Aspergillus fumigatus; test: Induction of change in extracellular conserved serine-rich protein level in iTRAQ-116 labelled secreted fraction of drug-resistant Aspergillus fumigatus EMFR-S678P at 0.12 ug/ml after 48 hrs in YPD medium by MS (MS/MS) analysis relative to control; format: functional; in short: as §1
[19] = test system: Aspergillus fumigatus; test: Induction of change in phosphoglycerate kinase PgkA, putative protein level in iTRAQ-116 labelled secreted fraction of drug-susceptible Aspergillus fumigatus KU80 delta-akuB at 0.12 ug/ml after 48 hrs in YPD medium by MS (MS/MS) analysis relative to control; format: functional; in short: as §3

CC[C@H](C)C[C@H](C)CCCCCCCCC(=O)N[C@H]1C[C@@H](O)[C@@H](NCCN)NC(=O)[C@@H]2[C@@H](O)CCN2C(=O)[C@H]([C@H](O)CCN)NC(=O)[C@H]([C@H](O)[C@@H](O)c2ccc(O)cc2)NC(=O)[C@@H]2C[C@@H](O)CN2C(=O)[C@H]([C@@H](C)O)NC1=O [CASPOFUNGIN]
Activity [1]: inactive | fold change (FC) [2]: -1.6 | Activity [3]: inactive | fold change (FC) [4]: 2.1 | Activity [5]: inactive | fold change (FC) [6]: -2.1 | fold change (FC) [7]: -3 | fold change (FC) [8]: -7 | fold change (FC) [9]: -1.2 | fold change (FC) [10]: -1.15 | minimal effective concentration [11]: > 16 µg/mL | fold change (FC) [12]: 2.1 | fold change (FC) [13]: -1 | fold change (FC) [14]: -2.5 | Activity [15]: inactive | fold change (FC) [16]: -2.6 | Activity [17]: inactive | fold change (FC) [18]: -1.07 | fold change (FC) [19]: -2.8
